The entries come from a sample that favours hits as a whole.
Insulin prom act = TRM-6 insulin promoter activation | TRM-6 cells (human fetal islet line), insulin promoter eGFP reporter, imaging; plate-scaled: unstimulated 0, stimulated control 100 | activation, % at 2 µM | 0.81% of 130,000 active;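 active means activation at 2 µM above a set limit, confirmed on inspection of the cell images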;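 further: share of cells whose green reporter signal exceeds an intensity cutoff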
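Assay system: TRM-6 human fetal islet cells, insulin promoter–eGFP reporter; Also added: 0.75 µM tamoxifen as reporter inducer; Schedule: 15 h tamoxifen pre-treatment, 48 h compound treatment at 37 °C; Signal: fixed-cell fluorescence microscopy, eGFP plus Hoechst; Read-out: percent activation from GFP-positive cell fraction; Control set: stimulated and unstimulated wells.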
The depositor's hits bear a star; + = active, no number.

SMILES | Insulin prom act
COc1cccc(NC(=O)N(CCCN2CCOCC2)C(C)c2cc3ccccc3o2)c1 (centres undefined) | -10
Cc1cccc2cc3c(N)c(C(=O)N4CCc5ccccc54)sc3nc12 | 233*
CC(C)c1cccc(C(C)C)c1NC(=O)Cn1c(=O)cnc2ccccc21 | 8
COc1cc(NC(=O)CS(=O)(=O)c2ccccc2)cc(OC)c1OC | 381
O=C(NCc1ccc(F)cc1)C(=O)NCC1OCCN1S(=O)(=O)c1cccs1 (centres undefined) | 0
CCOc1cc(S(=O)(=O)NC2CCCCCC2)ccc1F | 420*
CCCOC(=O)CCCCCCCCC(O)CN1CCCCC1 (centres undefined) | 0
COc1cc([N+](=O)[O-])ccc1NC(=O)CSc1nc2ccccc2n1-c1ccccc1 | 7
CCN(CC)C1=CC2=CC(=C(C#N)C#N)CCC2CC1 (centres undefined) | 525*
O=C(NCc1ccccc1)c1ccc(S(=O)(=O)C(F)F)cc1 | -3
CC(C)(C)NC(=S)NCc1cccnc1 | 0
COCCn1c(Cc2ccccc2)nnc1SCc1ccc([N+](=O)[O-])cc1 | -3
COc1ccc(C(=O)c2oc3ccccc3c2N)cc1 | 306
CC(OC(=O)c1ccccc1NCc1ccco1)C(=O)Nc1ncc(Cl)cc1Cl (centres undefined) | 3
O=C(O)CC12CC3CC(C1)CC(n1ncc(NCc4ccc5c(c4)OCO5)c(Cl)c1=O)(C3)C2 | 7
COc1ccc2c(c1)-c1ccccc1S(=O)(=O)N2C(C)=O | 184*
O=C(CSc1nnc(-c2ccco2)n1-c1ccccc1)N1CCOCC1 | 3
O=C(c1ccccc1C(=O)N1CCN(c2ccccc2F)CC1)N1CCN(c2ccccc2F)CC1 | 0
COCCNCC(=O)N1CCCCCC1 | 0
COc1ccc(NC(=O)c2ccc(COc3ccccc3)o2)cc1 | -5
c1cncc(Nc2nc(-c3ccncc3)cs2)c1 | -4
COc1cc(/C=C/C(=O)O)cc(S(=O)(=O)Nc2cccc(SC)c2)c1OC | -2
COc1ccc(C2=NO[C@@H]3[C@@H]4C[C@@H]([C@H]5C(=O)N(c6ccc7c(c6)OCO7)C(=O)[C@@H]45)[C@H]23)cc1OC | -6
Cc1cccc(OCCCC(=O)NC(C)c2ccccc2)c1 (centres undefined) | 85*
C[C@@H]1CN(Cc2cn(C)nc2-c2cccc(Cl)c2)C[C@H](C)O1 | 115
SMILES | Insulin prom act
O=C(N=Nc1c(O)[nH]c2ccc(Cl)cc12)c1cc(-c2cccs2)nc2ccccc12 | -5
Cc1nc2ccccn2c1C(=O)NCC(C)C | 0
O=C(c1ccc(-c2ccc([N+](=O)[O-])cc2)o1)N1CCCCC1 | -7
O=C(c1ccccc1)N1CCc2ccccc21 | 0
Cc1occc1C(=O)NN1C(=O)C2C3CCC(O3)C2C1=O (centres undefined) | 4
COC(=O)c1ccc(COC(=O)CNS(=O)(=O)c2ccc(C)cc2)cc1 | -73
C=C(C)C1CC=C(C)/C(=N\NC(=S)Nc2ccc(C)cc2)C1 (centres undefined) | -6
Cc1cc(C)nc(NC(=O)CSc2nc3ccccc3s2)n1 | -4
CCCOC(=O)Nc1c(C)cccc1C(C)C | -8
CC(C)CNC(=O)CN(C)S(=O)(=O)c1ccc(F)cc1 | -8
CCN(CC)S(=O)(=O)c1ccc(NS(=O)(=O)c2ccc(F)cc2)cc1 | -7
CCOc1cc(-c2noc(CCC(=O)Nc3cccnc3)n2)ccc1OC | -3
CCC(=O)Nc1ccc(Cl)c(NC(=O)c2ccc(Br)o2)c1 | 334
Nc1ccc(C#Cc2ccccc2)cc1 | 207*
COC(=O)[C@@H]1CC[C@H](C)[C@@H](c2ccc(C)cc2)N1C(=O)c1ccc(/C=N/OCC[C@@H]2C=C[C@H](OC(C)=O)[C@@H](COC(C)=O)O2)cc1 | 0
Cc1c(O)c(=O)ccn1Cc1ccccc1 | 257*
CC(=O)/C(C(=N)N1CCN(c2cccc(Cl)c2)CC1)=C(\C)O | -6
CCc1c(C)c(C#N)c2nc3ccccc3n2c1Cl | 153
O=C(c1nc2ccccn2c1CN1CCCC(c2nc3ccccc3o2)C1)N1CCCC1 (centres undefined) | 5
CC(=NCCCNC1CCCCC1)C1=C(O)CC(C)(C)CC1=O | 89*
CCN(CCCn1c(=S)[nH]c2ccc(N3CCOCC3)cc2c1=O)c1ccccc1 | 6
COC(=O)CCN(C(=O)c1ccc(C)c([N+](=O)[O-])c1)c1ccccn1 | +
O=C(CCCCC(=O)NC1CCCC1)NC1CCCC1 | -7
Cc1sc(N2C(=O)C3C4C=CC(C4)C3C2=O)c(C#N)c1C (centres undefined) | 7
CC[n+]1c(/C=C/N(C)c2ccccc2)oc2ccccc21 | 156
CC(=O)Nc1cc(-c2ccc(Cl)cc2)[nH]n1 | -8
CCN(C(=O)c1ccc(C)c(Br)c1)c1ccccc1 | -67
CCc1c(C)c(C#N)c2nc3ccccc3n2c1N1CCN(c2cc(C)ccn2)CC1 | -3

Screens deposited in PubChem BioAssay by Columbia University Molecular Screening Center.
